Article PMC3701953 (Bioorganic & medicinal chemistry letters, 2013)
“And” between values parts separate entries of the source, which are not always exact repeats. Identical values can stand only once. Like-named read-outs stand apart in the source and are kept apart here.

What was measured:
MAGI cells = experiment: Compound toxicity in MAGI cells by MTS dye reduction; type: cell-based
CYP 3A4 = CYP 3A4 (Homo sapiens, UniProt P08684); experiment: CYP 3A4 substrate activity in pooled human liver microsomes; type: in vitro ADME; conditions: relative to control (100%)
CYP 3A4, sequence (P08684 whole entry): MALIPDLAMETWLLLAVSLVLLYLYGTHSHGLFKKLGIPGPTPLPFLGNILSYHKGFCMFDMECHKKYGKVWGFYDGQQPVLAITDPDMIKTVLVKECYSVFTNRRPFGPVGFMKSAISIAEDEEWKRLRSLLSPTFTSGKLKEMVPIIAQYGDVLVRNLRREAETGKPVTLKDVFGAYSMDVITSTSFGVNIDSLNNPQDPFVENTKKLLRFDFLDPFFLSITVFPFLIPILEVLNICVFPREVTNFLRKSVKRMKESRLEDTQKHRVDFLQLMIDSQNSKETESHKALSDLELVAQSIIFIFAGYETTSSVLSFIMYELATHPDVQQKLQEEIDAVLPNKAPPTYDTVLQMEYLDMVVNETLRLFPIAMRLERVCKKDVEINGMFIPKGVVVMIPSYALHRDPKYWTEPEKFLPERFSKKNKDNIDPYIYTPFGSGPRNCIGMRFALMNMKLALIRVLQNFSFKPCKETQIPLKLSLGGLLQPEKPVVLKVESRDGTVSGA

[1] = Stability in pooled, mixed-gender human liver microsomes; type: in vitro ADME
In short: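 Test compound incubated with 0.5 mg/mL microsomal protein in 100 mM potassium phosphate (pH 7.4), with 5 mM MgCl₂, 5 mM G-6-P, 0.5 U/mL G-6-P-DH and 2 mM NADPH. Mixtures were preincubated 3 min at 37 °C, started with NADPH and run 60 min. Aliquots taken at 0, 15, 30, 45 and 60 min were quenched in ice-cold acetonitrile and centrifuged. Supernatant analysed by reversed-phase HPLC-UV at 360 nm. Mean of three determinations, S.D.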

CYP 2D6 = CYP 2D6 (Homo sapiens, UniProt P10635); experiment: CYP 2D6 substrate activity in pooled human liver microsomes; type: in vitro ADME; conditions: for Substrate Activity % ±S.D.: dextromethorphan 200 µM, relative to control (100%)
CYP 2D6, sequence (P10635 whole entry): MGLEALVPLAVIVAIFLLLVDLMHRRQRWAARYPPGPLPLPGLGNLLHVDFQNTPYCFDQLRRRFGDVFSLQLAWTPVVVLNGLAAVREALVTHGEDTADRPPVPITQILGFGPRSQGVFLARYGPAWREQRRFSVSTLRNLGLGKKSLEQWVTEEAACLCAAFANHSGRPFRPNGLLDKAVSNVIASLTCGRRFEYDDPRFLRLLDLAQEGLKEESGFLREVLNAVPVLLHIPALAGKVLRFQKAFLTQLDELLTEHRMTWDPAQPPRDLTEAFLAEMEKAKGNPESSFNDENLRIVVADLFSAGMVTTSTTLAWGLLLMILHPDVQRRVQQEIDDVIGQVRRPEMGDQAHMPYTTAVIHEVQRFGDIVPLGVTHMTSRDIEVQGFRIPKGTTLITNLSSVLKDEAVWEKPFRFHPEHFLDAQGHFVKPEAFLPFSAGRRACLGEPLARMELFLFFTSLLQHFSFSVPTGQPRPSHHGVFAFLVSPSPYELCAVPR
In short: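 Pooled human liver microsomes incubated with the probe substrate and a range of test compound concentrations in 100 mM potassium phosphate (pH 7.4) with 5 mM MgCl₂. Mixtures were preincubated 3 min at 37 °C, then started with NADPH (final 2 mM). Substrate and metabolite were quantified by reversed-phase HPLC-UV: CYP3A4, testosterone/6β-hydroxytestosterone at 254 nm; CYP2D6, dextromethorphan/dextrorphan at 278 nm. Mean of three determinations, S.D.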

HIV-1 NL4-3 [2] = experiment: In vitro anti-HIV-1 NL4-3 antiviral assay in MAGI cells; type: cell-based; conditions: HIV-1 NL4-3, MAGI cells, mean of three determinations; for EC50: read-out: EC50 (SD), concentration for 50% inhibition of virus replication; for EC90: read-out: EC90 (SD), concentration for 90% reduction of virus replication
In short: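 MAGI cells carrying an LTR–β-galactosidase reporter were infected with HIV-1 in the presence of test compound. Infection and Tat expression drive the reporter through the HIV-1 LTR. Cells were lysed 6 days after infection, and β-galactosidase activity was read by chemiluminescence. Values are the mean of three determinations.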

HIV-1 NL4-3 [3] = conditions: read-out: anti-HIV-1 activity in cell culture EC50; MAGI cells; cited from earlier work

Row | Compound | CC50 (MAGI cells; read-out: CC50, concentration to reduce cell viability by 50%, MAGI cells, MTS dye reduction) [nM] | Substrate Activity % ±S.D. (CYP 3A4; testosterone 100 µM, compound 3 at 12.5 µM) [%] | Substrate Activity % ±S.D. (CYP 3A4; testosterone 100 µM, compound 3 at 25 µM) [%] | Substrate Activity % ±S.D. (CYP 3A4; testosterone 100 µM, compound 3 at 50 µM) [%] | Substrate Activity % ±S.D. (CYP 3A4; triazolam 200 µM, compound 3 at 12.5 µM) [%] | Substrate Activity % ±S.D. (CYP 3A4; triazolam 200 µM, compound 3 at 25 µM) [%] | Substrate Activity % ±S.D. (CYP 3A4; triazolam 200 µM, compound 3 at 50 µM) [%] | stability in pooled human liver microsomes (result in words) [1] | Substrate Activity % ±S.D. (CYP 2D6; compound 3 at 12.5 µM) [%] | Substrate Activity % ±S.D. (CYP 2D6; compound 3 at 25 µM) [%] | Substrate Activity % ±S.D. (CYP 2D6; compound 3 at 50 µM) [%] | inhibition or activation of CYP 2D6 (result in words) (CYP 2D6; pooled human liver microsomes, dextromethorphan as substrate) | EC50 (HIV-1 NL4-3 [2]) | EC90 (HIV-1 NL4-3 [2]) [nM] | CC50 (MAGI cells) [nM] | EC50 (HIV-1 NL4-3 [3]) [nM]
1 | (1S,2S)-4-(5-(2,4-difluorobenzyl)-1-(2-fluorobenzyl)-2-oxo-1,2-dihydropyridin-3-yl)-4-hydroxy-N-(2-hydroxycyclopentyl)but-3-enamide [compound 3] | 40400 | 109 ±13 | 97 ±18 | 112 ±15 | 124 ±23 | 98 ±7 | 100 ±8 | relatively stable | 86 ±7 | 87 ±17 | 87 ±13 | neither a significant inhibitor nor an activator | 25 nM and 25.1 nM | 415 |  | 
2 | (1R,2R)-4-(5-(2,4-difluorobenzyl)-1-(2-fluorobenzyl)-2-oxo-1,2-dihydropyridin-3-yl)-4-hydroxy-N-(2-hydroxycyclopentyl)but-3-enamide [compound 4] |  |  |  |  |  |  |  |  |  |  |  |  | 42.2 nM | 871 | 137000 | 
3 | O=C(O)C(=O)C=C(O)c1cc(Cc2ccc(F)cc2F)cn(Cc2ccccc2F)c1=O [compound 1, 4-(5-(2,4-difluorobenzyl)-1-(2-fluorobenzyl)-2-oxo-1,2-dihydropyridin-3-yl)-4-hydroxy-2-oxobut-3-enoic acid] |  |  |  |  |  |  |  |  |  |  |  |  |  |  |  | 500
